The values below come from publication PMC10262665 (Science (New York, N.Y.), 2023).

Assay [1] deals with T1, ENO1 (Homo sapiens, UniProt P06733). The experiment in a line: MIDAS protein-metabolite interaction screen. Type of assay: binding. To be noted: significant PMI Q < 0.01. In outline: (§1)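 Purified protein is separated from a defined metabolite library by a semipermeable dialysis membrane that passes metabolites but not protein, then incubated to relative equilibrium. Protein is denatured and removed. Metabolites in both chambers are quantified by flow injection analysis–MS, with methods optimized for each pool. The between-chamber fold change is normalized and corrected for nonspecific interactions.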

The target in assay [2] is T2, ENO2 (Homo sapiens, UniProt P09104). The experiment in a line: MIDAS protein-metabolite interaction screen. Type of assay: binding. To be noted: significant PMI Q < 0.01. The method in brief:
as §1

For assay [3], the target named is T1, ENO1. Kind of assay: Differential scanning fluorimetry. It counts as binding. Background: Differential scanning fluorimetry follows unfolding on heating by fluorescence.
For assay [4], the target named is T2, ENO2. Kind of assay: Differential scanning fluorimetry. It counts as binding.
Assay [5] has as its system enolase. Kind of assay: In vitro enolase activity. Type of assay: biochemical, human.
Assay [6] deals with T3, fumarase (FH) (Homo sapiens, UniProt P07954).
T3 sequence (P07954 45-510): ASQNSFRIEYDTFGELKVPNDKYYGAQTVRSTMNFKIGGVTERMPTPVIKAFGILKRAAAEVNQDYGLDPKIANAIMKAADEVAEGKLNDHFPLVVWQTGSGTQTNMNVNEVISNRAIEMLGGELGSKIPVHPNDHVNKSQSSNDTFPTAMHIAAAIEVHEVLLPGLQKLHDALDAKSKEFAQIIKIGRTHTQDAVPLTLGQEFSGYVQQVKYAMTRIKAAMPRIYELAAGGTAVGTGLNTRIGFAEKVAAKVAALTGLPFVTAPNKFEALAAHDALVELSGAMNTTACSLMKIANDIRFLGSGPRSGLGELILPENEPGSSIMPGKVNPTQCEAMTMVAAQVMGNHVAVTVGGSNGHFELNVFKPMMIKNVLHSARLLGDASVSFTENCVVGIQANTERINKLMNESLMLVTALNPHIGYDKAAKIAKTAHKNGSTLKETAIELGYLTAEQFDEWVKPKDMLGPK
The experiment in a line: MIDAS protein-metabolite interaction screen. It counts as binding. To be noted: significant PMI Q < 0.01. In outline:
as §1

Assay [7] has as its target T4, fumarase (Homo sapiens, UniProt P07954).
T4 sequence (P07954 45-510): T3 sequence (P07954 45-510)
Kind of assay: Differential scanning fluorimetry. It counts as binding.

Assay [8] addresses T4, fumarase. The experiment in a line: Fumarase kinetic assays. It counts as biochemical.

T2 sequence (P09104 whole entry): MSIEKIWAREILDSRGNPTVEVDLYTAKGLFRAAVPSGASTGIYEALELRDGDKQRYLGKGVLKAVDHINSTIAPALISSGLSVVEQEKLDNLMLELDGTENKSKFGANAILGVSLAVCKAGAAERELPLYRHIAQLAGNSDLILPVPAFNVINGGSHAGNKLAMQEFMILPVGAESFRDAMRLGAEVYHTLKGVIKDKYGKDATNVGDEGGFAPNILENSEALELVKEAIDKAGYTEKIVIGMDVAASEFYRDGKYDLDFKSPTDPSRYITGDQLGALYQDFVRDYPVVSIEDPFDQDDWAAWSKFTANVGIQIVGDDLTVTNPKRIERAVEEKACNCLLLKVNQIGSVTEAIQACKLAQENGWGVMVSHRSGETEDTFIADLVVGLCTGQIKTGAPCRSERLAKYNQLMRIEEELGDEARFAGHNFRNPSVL
T1 sequence (P06733 whole entry): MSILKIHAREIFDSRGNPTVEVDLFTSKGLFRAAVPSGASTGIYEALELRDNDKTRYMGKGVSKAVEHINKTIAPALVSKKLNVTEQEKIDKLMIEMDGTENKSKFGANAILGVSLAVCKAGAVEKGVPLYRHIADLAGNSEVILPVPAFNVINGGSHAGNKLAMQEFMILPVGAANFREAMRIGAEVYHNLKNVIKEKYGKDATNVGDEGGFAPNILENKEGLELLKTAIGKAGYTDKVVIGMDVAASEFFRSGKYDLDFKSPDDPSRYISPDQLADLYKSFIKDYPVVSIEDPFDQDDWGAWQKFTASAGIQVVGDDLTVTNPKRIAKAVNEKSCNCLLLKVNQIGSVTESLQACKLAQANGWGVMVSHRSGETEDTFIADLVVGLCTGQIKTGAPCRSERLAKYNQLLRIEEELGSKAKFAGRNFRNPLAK

On to `N[C@@H](COP(=O)(O)O)C(=O)O` [pSer, phosphoserine], for which the MIDAS protein-metabolite interaction entry in assay [1] and in assay [2] was “most enriched metabolite” in each case. For the same compound, the Kd in assay [3] came to 1380 µM; in assay [4], 1150 µM. Further, in assay [5], the “inhibition of in vitro enolase activity” value is given as “only weakly inhibited”.

In the case of `NC(CP(=O)(O)O)C(=O)O` (centres unmarked) [AP-3, 2-amino-3-phosphonopropionic acid], the MIDAS protein-metabolite interaction entry in assay [6] is reported as “putative interactor”. This compound returned a dissociation constant (Kd) in assay [7] of 980 µM. Also, the “inhibition of fumarase, mode” value in assay [8] is listed as “competitively inhibited”.

In general, Kd refers to the free concentration of one partner at which half of the binding sites on the other are occupied at equilibrium, for simple one-to-one binding. A high value points to weaker binding.
